Hits are enriched below; roughly 2.9% of the tested compounds scored in any of these assays.
CendR NRP1 mod = modulators of CendR peptide binding to NRP-1, primary screen, biochemical, fluorescence polarization, uHTS. 360,000 compounds, 0.85% hits. inhibition, % at 25 µM. FAM-RPARPAR peptide binding to NRP-1. AID 602438, 2012;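 active means inhibition or corrected inhibition above about 18%, plus a signal ratio from 0.5 to 1.5, limit read from the data, passing the limit was not always enough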
ADAM10 inh = human ADAM10 inhibitors, primary screen, biochemical, QFRET, HTS. recombinant ADAM10, EDANS/DABCYL FRET peptide cleavage, 3 h. inhibition, % at 7 µM. 370,000 compounds, 0.62% hits;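 active means inhibition above a per-campaign cutoff equal to the mean of compounds falling between control-based bounds plus 3 SD, cut at about 20% in these data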;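 further: 0% = DMSO wells while the 100% control is not disclosed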
Target sequence (O14672 214-748 limits assumed): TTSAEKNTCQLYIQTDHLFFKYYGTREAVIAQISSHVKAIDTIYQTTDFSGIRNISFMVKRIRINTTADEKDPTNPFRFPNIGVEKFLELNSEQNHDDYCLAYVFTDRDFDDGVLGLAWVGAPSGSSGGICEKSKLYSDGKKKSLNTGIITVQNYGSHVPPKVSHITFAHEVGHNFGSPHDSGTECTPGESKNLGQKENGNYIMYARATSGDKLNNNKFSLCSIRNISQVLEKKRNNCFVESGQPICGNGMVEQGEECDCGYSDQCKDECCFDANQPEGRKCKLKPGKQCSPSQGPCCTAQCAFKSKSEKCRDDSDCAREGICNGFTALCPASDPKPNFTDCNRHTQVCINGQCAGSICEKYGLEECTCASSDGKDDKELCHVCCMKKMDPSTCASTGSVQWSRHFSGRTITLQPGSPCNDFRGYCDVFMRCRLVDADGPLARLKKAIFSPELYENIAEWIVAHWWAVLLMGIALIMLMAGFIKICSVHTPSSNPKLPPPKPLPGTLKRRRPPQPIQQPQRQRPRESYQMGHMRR
CaV13 ICDI inh = Disruptors of the CACNA1D IQ motif to Ca2+-dependent inactivation inhibitor domain association, primary screening, Förster resonance energy transfer in intact living …. HEK cells, CFP/YFP FRET ICDI-IQ, plate reader, 10 min; percent FRET-ratio fall versus neutral wells. inhibition, % at 12.3 µM. 340,000 compounds, 0.098% hits. AID 743397;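 active means mean replicate inhibition of at least 30% and at least 1% of replicates passing that level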;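 further: 0% = median of the neutral control wells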
Arrestin-AP2 inh = inhibitors of beta-arrestin/AP2 binding, primary screen, biochemical, GPCR trafficking, flow cytometry; beta-arrestin 1 C-terminal peptide binding to AP2 beta2-adaptin appendage (human); FITC-arrestin peptide / GST-AP2 beads; AP2 beta2 appendage carries R879A mutation; inhibition, % at 10 µM; 340,000 compounds, 0.31% hits;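 active means inhibition above a set limit, near 3 SD of compounds lacking own fluorescence, cut at about 54% in these data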;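 further: plate controls were DMSO wells for no effect and 5 µM unlabelled arrestin peptide for full effect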
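Test system: GST-tagged AP2 beta2-adaptin appendage (R879A) on 4 µm glutathione beads; also added: fluorescein-tagged arrestin peptide at 50 nM final; timing: 12 min plus 1 h, RT; signal: flow cytometry, FL1 (488/535 nm); read-out: percent drop in bead-associated FITC signal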
ADAM17 inh = ADAM17 inhibitors, primary screen, biochemical, QFRET. recombinant ADAM17, EDANS/DABCYL FRET peptide cleavage. inhibition, % at 6.95 µM. Disintegrin and metalloproteinase domain-containing protein 17 (Homo sapiens), P78536. 370,000 compounds, 0.83% hits;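 active means inhibition above the mean of compounds lying between control limits plus 3 SD, set per campaign, cut at about 8.5% in these data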;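 further: 0% = DMSO-only wells as the low control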
FAS TE block = FAS thioesterase domain inhibitors, primary screen, biochemical, fluorescence intensity, uHTS; Fatty acid synthase (Homo sapiens), P49327; recombinant FAS-TE, OMFH fluorogenic substrate, fluorescence endpoint; inhibition, % at 15 µM; 360,000 compounds, 0.67% hits;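 active means compounds whose normalised, plate-corrected inhibition of enzyme fluorescence in the single-dose primary screen is 50% or more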;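 further: 0% = DMSO with enzyme and 100% = substrate without enzyme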
The depositor's hits bear a star; nt = not tested or not shown; + = active, no number.

SMILES	CendR NRP1 mod	ADAM10 inh	CaV13 ICDI inh	Arrestin-AP2 inh	ADAM17 inh	FAS TE block
CC1CN(S(=O)(=O)c2cc(C(=O)NC(C)c3cccnc3)ccc2Cl)CC(C)O1 (stereo not given)	20*	-6	-15	-10	-2	-6
CCC(=O)c1cn(CC(=O)Nc2ccccc2)c2ccccc12	34*	-4	0	-2	-1	2
COc1ccc(CCNC(=O)CSc2nc3c(sc(=S)n3-c3ccccc3)c(=O)[nH]2)cc1OC	-2	-4	-12	nt	-2	-5
Cn1nnnc1SCc1nnc(-c2ccc(F)cc2)o1	25*	-1	nt	-9	-2	-6
CCN(CC(=O)NCc1cccs1)C(=O)c1ccc(S(=O)(=O)N(C)c2ccccc2)cc1	21*	-4	-2	5	-2	1
CC(=O)C(C(C)=O)c1c(Cl)c(O)c(O)c2c(C(=O)c3ccccc3)coc12	12	32*	-6	36	15*	-148
CSc1ccccc1C(=O)N1CCC(CCC(=O)NCc2ccc(F)cc2)CC1	31*	-1	-7	-4	4	-8
COC(=O)c1ccc(S(=O)(=O)N2CCC(NC(=O)CCC3CCCC3)CC2)cc1	nt	-2	nt	nt	1	nt
Cc1cc(C)nc(Nc2nc(=O)c3ccccc3s2)n1	21*	-15	-5	6	-4	-9
Cc1ccc(CSC(Nc2ccc(F)cc2)=C(C#N)C#N)cc1	8	21*	-2	nt	6	21
Oc1ccccc1-c1ccn[nH]1	32*	-4	-10	1	-2	-12
COc1cccc(C(=O)Nc2ncc3c(n2)CC(C)CC3=O)c1 (stereo not given)	-11	-2	-6	-5	-2	-4
O=C(Nc1ccc(F)cc1)C(CCc1ccccc1)N1CCN(Cc2c(F)cccc2Cl)CC1 (stereo not given)	-12	10	-9	nt	3	nt
CC(Oc1ccc(Cl)cc1Cl)C(=O)Nc1cccc(O)c1 (stereo not given)	9	-5	-1	-19	-1	1
O=C(NCc1cccs1)c1cc(-c2ccccc2)nc2ccccc12	-3	-13	-10	6	2	22
Cn1c(=O)c2c(-c3ccccc3)n(-c3ccc(N)cc3)cc2n(C)c1=O	37*	-33	-6	nt	-11	-2
COc1ccc([N+](=O)[O-])cc1NC(=O)CCN1CCOCC1	3	-1	-4	5	-5	10
N=C1CCC(=N)c2c1c(O)c1ccccc1c2O	27*	nt	nt	33	nt	-6
COC(=O)Nc1ccc2c(c1)Nc1ccccc1CC2	-1	-2	-4	-9	4	12
COc1cccc(C(=O)OCC(=O)Nc2sc3c(c2C(N)=O)CCC3)c1O	-48	-52	-6	4	-16	-2
O=C(Nc1ccc(N2CCCC2)cc1)c1cc(Cl)ccc1Cl	-21	-1	-4	-3	1	-18
N#Cc1c(Nc2ccccc2)sc(C(=O)c2ccccc2)c1N	7	-2	nt	3	-1	-13
CCCCC#Cc1cncc(C(=O)N/N=C/c2cccc(OC)c2)c1	38*	6	-4	5	1	16
O=C(CN1CCN(c2nc(-c3ccccc3)cs2)CC1)Nc1ccc(Cl)cc1	nt	10	nt	nt	4	nt
CC1(C(=O)NCc2ccccc2)CCC(=O)N1CCc1c[nH]c2ccccc12 (stereo not given)	24*	-20	-11	nt	-6	-8
SMILES	CendR NRP1 mod	ADAM10 inh	CaV13 ICDI inh	Arrestin-AP2 inh	ADAM17 inh	FAS TE block
CCOc1ccc(OCCC(=O)OCC(=O)Nc2cc(S(=O)(=O)N3CCOCC3)ccc2OC)cc1	2	-6	-3	3	-7	11
CCc1ccc(C(=O)N/N=C(\C)c2ccncc2)s1	12	-5	-3	-5	1	-2
COc1ccc(N2CCN(C(=O)c3ccc(NS(=O)(=O)c4ccc(F)c(F)c4)cc3)CC2)cc1	51*	-5	-4	11	-1	-5
CC(C)(C)NC(=O)c1ccc(COCC(F)(F)F)o1	-3	-11	-7	20	1	-8
Cc1ccc(N(C(=O)Nc2ccccc2)C2=NCC(C)S2)cc1 (stereo not given)	4	-60	-7	8	1	2
CCCN(CC(=O)Nc1ccccc1Br)CC(=O)Nc1ccc(F)c(F)c1F	-5	3	-5	-5	0	18
Cc1cccc(NC(=S)N/N=C/c2ccc(Cl)c([N+](=O)[O-])c2)c1	27*	-4	-5	-4	-6	-4
CCNC(=O)C1(C)CCCN(C(=O)c2nc(C)oc2C)C1 (stereo not given)	24*	-4	-5	nt	1	-11
COc1ccc(Nc2nc(NN)nc(C)c2[N+](=O)[O-])cc1	-6	0	-5	36	0	-4
COc1ccc(OC)c2c1CCC2=O	30*	-478	nt	6	-151	-6
COC/C=C/C1=CC2=CC(=O)C(C)(OC(=O)c3cnc4ccccc4n3)C(=O)C2=CN1CC1CC1 (stereo not given)	29*	nt	nt	10	nt	-7
Cc1ccc(-n2c(SCc3cccc(F)c3)nnc2-c2cccc(C)c2)cc1	nt	0	nt	nt	4	nt
COc1ccccc1OCC(=O)NCC(c1cccs1)N1CCOCC1 (stereo not given)	25*	-1	-6	-11	-3	-5
CCCCc1cn([C@@H](CCCCN)C(=O)N2CCNCC2)nn1	22*	6	-6	6	-2	-13
Clc1cc2c(cc1/C=N/Nc1nc(N3CCOCC3)nc(N3CCOCC3)n1)OCO2	-6	-7	3	20	-6	12
